Test results taken from ChEMBL document CHEMBL1914446, “Pharmacophore identification, virtual screening and biological evaluation of prenylated flavonoids derivatives as PKB/Akt1 inhibitors” (Eur J Med Chem, 2011).
Values belong to the compound of their own block, whether it stands above or below them. Calls of active or inactive are those of the source. The calls are words filed in the database; no cut-off is given here.

Columns and labels:
[1] = target: T1, RAC-alpha serine/threonine-protein kinase (Homo sapiens, UniProt P31749); assay: Inhibition of GST-tagged PKB/Akt1 incubated for 5 mins before eNOS substrate and ATP addition measured after 30 mins by kinase assay
OVCAR-8 [2] = assay: Decrease in GSK3-beta protein level in human OVCAR8 cells at 20 uM by Western blot analysis; format: functional, cell-based
Procedure, shortened: (§1)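 OVCAR-8 cells treated, harvested, washed in ice-cold PBS and lysed in immunoprecipitation buffer with NaF, β-glycerophosphate, detergents and PMSF. Debris pelleted at 13,000 rpm for 30 min at 4 °C; protein measured by Bradford. Immunoblots probed for phospho-Akt Ser-473, phospho- and total GSK3, with GAPDH.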

PC-3 = assay: Antiproliferative activity against human PC3 after 72 hrs by MTT assay; format: functional, cell-based; conditions: PC-3, 72 h
Procedure, shortened: (§2)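 MTT read-out: cells seeded at 4000 per well, attached overnight, exposed to compound over 1.0–100.0 µM for 72 h. MTT solution (5.0 mg/ml) added for a further 4 h at 37 °C, formazan dissolved in DMSO, absorbance at 570 nm. Triplicate wells in three independent experiments; IC50 from dose–effect analysis.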

OVCAR-8 [3] = assay: Antiproliferative activity against human OVCAR8 after 72 hrs by MTT assay; format: functional, cell-based; conditions: OVCAR-8, 72 h; procedure, shortened: as §2
HL-60 = assay: Antiproliferative activity against human HL60 after 72 hrs by MTT assay; format: functional, cell-based; conditions: HL-60, 72 h; procedure, shortened: as §2
OVCAR-8 [4] = assay: Induction of apoptosis in human OVCAR8 cells assessed as apoptotic cells at 20 uM after 72 hrs by Annexin V-FITC/propidium iodide staining-based FACS analysis; format: functional
Procedure, shortened: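 OVCAR-8 cells (5 × 10^4 cells/ml) cultured in flasks and treated with vehicle or compound. After treatment, cells harvested and washed twice in ice-cold PBS, then stained with Annexin V-FITC/propidium iodide and analysed by flow cytometry.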

OVCAR-8 [5] = assay: Down regulation of PKB/Akt phosphorylation at Ser-473 in human OVCAR8 cells at 20 uM by Western blot analysis; format: functional, cell-based; procedure, shortened: as §1
OVCAR-8 [6] = assay: Inhibition of PKB/Akt in human OVCAR8 cells assessed as decrease of GSK3-beta phosphorylation at 20 uM after Western blot analysis; format: cell-based; procedure, shortened: as §1
[7] = target: T1, RAC-alpha serine/threonine-protein kinase; assay: Inhibition of GST-tagged PKB/Akt1 incubated for 5 mins before eNOS substrate and ATP addition at > 50 uM measured after 30 mins by kinase assay
Procedure, shortened: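 HTScan PKB/Akt1 kit: active recombinant GST-Akt1 (4 ng) in kinase buffer (Tris-HCl pH 7.5, MgCl2, β-glycerophosphate, Na3VO4, DTT) preincubated with compound or DMSO vehicle 5 min at room temperature. ATP/substrate cocktail with eNOS substrate added. Reaction stopped with 50 mM EDTA (pH 8.0); activity read per kit instructions. H-89 as positive control.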

T1 sequence (P31749 whole entry): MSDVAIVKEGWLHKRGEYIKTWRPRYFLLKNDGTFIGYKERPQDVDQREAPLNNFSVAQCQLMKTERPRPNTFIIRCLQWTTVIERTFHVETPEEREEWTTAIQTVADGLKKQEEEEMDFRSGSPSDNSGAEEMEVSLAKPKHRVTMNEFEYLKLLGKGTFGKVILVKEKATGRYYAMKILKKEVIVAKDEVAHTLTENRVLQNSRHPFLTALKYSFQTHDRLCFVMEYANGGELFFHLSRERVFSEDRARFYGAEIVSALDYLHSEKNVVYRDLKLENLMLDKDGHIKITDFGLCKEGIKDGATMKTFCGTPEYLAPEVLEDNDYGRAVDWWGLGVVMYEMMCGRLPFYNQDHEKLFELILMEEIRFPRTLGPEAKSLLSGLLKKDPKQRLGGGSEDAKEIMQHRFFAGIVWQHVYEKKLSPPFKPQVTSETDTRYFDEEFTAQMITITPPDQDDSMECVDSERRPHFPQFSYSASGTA

IC50 ([1]; read-out: IC50): 54.5 µM
Compound: CC(C)=CCc1c(O)cc2oc(-c3ccc(O)cc3O)cc(=O)c2c1O

IC50 [1]: Not Active
Compound: O=c1cc(CSc2nnc(O)n2C2Cc3ccccc3C2)c2ccc(O)cc2o1

IC50 [1]: Not Active
Compound: CC(C)=CCc1cc2c(=O)cc(-c3ccc(O)cc3O)oc2cc1O

IC50 ([1]; read-out: IC50): 85.9 µM
Compound: CC(C)=CCc1cc(C(=O)/C=C/c2cccc(O)c2)c(O)cc1O

IC50 ([1]; read-out: IC50): 5.4 µM | IC50 (PC-3): 14.6 µM | IC50 (OVCAR-8 [3]): 23.8 µM | IC50 (HL-60): 2.5 µM
Compound: CC(C)=CCc1c(O)cc2oc(-c3ccc(O)c(O)c3)cc(=O)c2c1O
Activity (OVCAR-8 [2]): inactive | Activity (OVCAR-8 [4]): 40.19% | Activity (OVCAR-8 [5]): Active | inhibition (OVCAR-8 [6]): Active

IC50 ([1]; read-out: IC50): 3.9 µM | IC50 (PC-3): 18.6 µM | IC50 (OVCAR-8 [3]): 16.6 µM | IC50 (HL-60): 3.31 µM
Compound: CC(C)=CCc1c(O)cc(O)c2c(=O)cc(-c3ccc(O)c(O)c3)oc12
Activity (OVCAR-8 [2]): inactive | Activity (OVCAR-8 [4]): 49.11% | Activity (OVCAR-8 [5]): Active | inhibition (OVCAR-8 [6]): Active

IC50 [1]: Not Active
Compound: Cc1ccc(S(=O)(=O)OC[C@H]2O[C@@H](n3cnc4c(=O)[nH]c(NC(=O)C(C)C)nc43)C[C@H]2O)cc1

inhibition [7]: 19.6% | IC50 ([1]; read-out: IC50): > 50 µM
Compound: CC(=O)Nc1cccc(-n2nnc(SCC(=O)NCc3cccs3)n2)c1

IC50 ([1]; read-out: IC50): 144 µM
Compound: CC(C)=CCc1c(O)cc(O)c(C(=O)/C=C/c2ccc(O)cc2)c1O [DEMETHYLXANTHOHUMOL]
